ChEMBL document CHEMBL1145502, “Roxithromycin favorably modifies the initial phase of resistance against infection with macrolide-resistant Streptococcus pneumoniae in a murine pneumonia model” (Antimicrob Agents Chemother, 2007)
Converted amounts (≈) assume the structure as drawn. The source made the active and inactive calls. No cut-off for these calls is given here.

What was measured:
Streptococcus pneumoniae [1] = assay: Reduction of pneumolysin production in Streptococcus pneumoniae NMU112 lysates at 5 ug/mL after 12 hrs by Western blot relative to control; assay type: functional, organism-based
Summary of the method: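 NMU112 at 5 × 10⁷ CFU/ml in THY cultured with macrolide at 37°C for 12 h, then whole-cell sonicated lysates run on SDS-PAGE and immunoblotted for pneumolysin. Band densitometry as mean % of drug-free culture; two cultures per dose per experiment, three experiments.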

Streptococcus pneumoniae [2] = assay: Antimicrobial activity against Streptococcus pneumoniae NMU605; assay type: functional
Summary of the method: (§1)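 Broth microdilution MIC (NCCLS method) in Mueller-Hinton broth with 3% lysed horse blood; clinical isolates NMU605 (serotype 3) and NMUP45 (serotype 4).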

Streptococcus pneumoniae [3] = assay: Antimicrobial activity against Streptococcus pneumoniae NMU112 infected in po dosed CBA/J mouse assessed as delaying in development of bacteremia […]; assay type: functional, organism-based
Streptococcus pneumoniae [4] = assay: Antimicrobial activity against Streptococcus pneumoniae NMU112; assay type: functional
Summary of the method: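 Broth microdilution MIC per NCCLS in Mueller-Hinton broth with 3% lysed horse blood.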

Streptococcus pneumoniae [5] = assay: Antimicrobial activity against drug-resistant Streptococcus pneumoniae NMU112 infected CBA/J mouse assessed as median survival time at 10 mg/kg, po relative to control; assay type: functional
Summary of the method: (§2)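 Male CBA/J mice, 3-4 weeks old, 28-30 g. Macrolide given by oral gavage in saline for 3 days; RXM, ERY and CLR twice daily at 12-h intervals, AZM once daily. Saline controls. 24 h after the last dose, mice were infected intratracheally with 5 × 10⁴ CFU NMU112 (erm(B)/mef(A)). Kaplan-Meier survival and median survival time, log rank test; 10 mice per group per experiment.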

Streptococcus pneumoniae [6] = assay: Antimicrobial activity against drug-resistant Streptococcus pneumoniae NMU112 infected CBA/J mouse assessed as median survival time at 5 mg/kg, po relative to control; assay type: functional; summary of the method: as §2
Streptococcus pneumoniae [7] = assay: Inhibition of pneumococcal surface protein A production in Streptococcus pneumoniae NMU112 lysates at 5 ug/mL after 12 hrs by Western blot relative to control; assay type: functional, organism-based
Summary of the method: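 Strain NMU112 (5 × 10⁷ CFU/ml in THY) cultured 12 h at 37°C with drug. Sonicated whole-cell lysates run on SDS-PAGE and Western blotted; bands measured by densitometry as % of drug-free culture. Two cultures per dose, three experiments (n = 5–6).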

Streptococcus pneumoniae [8] = assay: Antimicrobial activity against Streptococcus pneumoniae NMUP45; assay type: functional; summary of the method: as §1

CC[C@H]1OC(=O)[C@H](C)[C@@H](O[C@H]2C[C@@](C)(OC)[C@@H](O)[C@H](C)O2)[C@H](C)[C@@H](O[C@@H]2O[C@H](C)C[C@H](N(C)C)[C@H]2O)[C@](C)(OC)C[C@@H](C)C(=O)[C@H](C)[C@@H](O)[C@]1(C)O [CLARITHROMYCIN]
Activity (Streptococcus pneumoniae [1]): Active
MIC (Streptococcus pneumoniae [2]): 0.03 µg/mL (≈ 0.0401 µM)
Activity (Streptococcus pneumoniae [3]): Active
MIC (Streptococcus pneumoniae [4]): ≥ 256 µg/mL
MST (Streptococcus pneumoniae [5]): 8.45 days
MST (Streptococcus pneumoniae [6]): 6.82 days
Activity (Streptococcus pneumoniae [7]): Active
MIC (Streptococcus pneumoniae [8]): 2 µg/mL (≈ 2.67 µM)

CC[C@H]1OC(=O)[C@H](C)[C@@H](O[C@H]2C[C@@](C)(OC)[C@@H](O)[C@H](C)O2)[C@H](C)[C@@H](O[C@@H]2O[C@H](C)C[C@H](N(C)C)[C@H]2O)[C@](C)(O)C[C@@H](C)CN(C)[C@H](C)[C@@H](O)[C@]1(C)O [AZITHROMYCIN]
Activity (Streptococcus pneumoniae [1]): Active
MIC (Streptococcus pneumoniae [2]): 0.125 µg/mL (≈ 0.167 µM)
Activity (Streptococcus pneumoniae [3]): Active
MIC (Streptococcus pneumoniae [4]): ≥ 256 µg/mL
MST (Streptococcus pneumoniae [5]): 7.33 days
MST (Streptococcus pneumoniae [6]): 5.84 days
Activity (Streptococcus pneumoniae [7]): Active
